# Measured values: ChEMBL document CHEMBL3244330, “Structure--activity relationships of n-substituted dopamine and 2-amino-6,7-dihydroxy-1,2,3,4-tetrahydronaphthalene analogues: behavioral effects in lesioned and reserpinized mice” (J Med Chem, 1979)
# The source made the active and inactive calls. The calls are words filed in the database; no cut-off is given here.
# Key:
# [1] = test system: Mus musculus; assay: Reversal of reserpine-induced catalepsy in ip dosed Swiss albino (CD1) mouse; format: functional
# Outline: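 Male Swiss albino CD1 mice, 5 weeks old, got reserpine 5 mg/kg ip, then α-MTM 250 mg/kg ip 17 h later, then the test drug ip 4 h after that. Catalepsy was scored by the rubber-stopper test (time to step off the stopper). At least four doses were used, with ≥8 mice per dose. ED50 was taken from a log-probit plot of percent responders against dose.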
# [2] = test system: Mus musculus; assay: Postural effect on caudectomized Swiss albino mouse assessed as latency to onset time of asymmetric postural effect at 56 mg/kg, ip; format: functional; details: route intraperitoneal
# Outline: (§1)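 Male Swiss albino Hale-Stoner mice with a right caudectomy made by suction. A lesion was accepted if the mouse responded to apomorphine 4 weeks after surgery. Compounds were dissolved in 0.9% saline and injected ip at random into groups of six, with a maximum dose of 0.348 mmol/kg. 18 mice were used per compound, and mice were retested after 5–6 day intervals. Onset and duration of the asymmetric posture are reported as mean ± SE from six animals.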
# [3] = test system: Mus musculus; assay: Postural effect on caudectomized Swiss albino mouse assessed as time duration of asymmetric posture at 28 mg/kg, ip; format: functional; details: route intraperitoneal; outline: as §1
# [4] = test system: Mus musculus; assay: Postural effect on caudectomized Swiss albino mouse assessed as latency to onset time of asymmetric postural effect at 28 mg/kg, ip; format: functional; details: route intraperitoneal; outline: as §1
# [5] = test system: Mus musculus; assay: Postural effect on caudectomized Swiss albino mouse assessed as time duration of asymmetric posture at 56 mg/kg, ip; format: functional; details: route intraperitoneal
# Outline: (§2)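 Male Swiss albino Hale-Stoner mice given a right caudectomy by suction. The lesion counted as successful if the mice reacted to apomorphine 4 weeks later. Drug was given ip in 0.9% saline, up to 0.348 mmol/kg, to randomised groups of six, with 5-6 days before reuse. Onset and duration of asymmetric posture are reported as mean ± SE from six animals.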
# [6] = test system: Mus musculus; assay: Postural effect on caudectomized Swiss albino mouse assessed as latency to onset time of asymmetric postural effect at 120 mg/kg, ip; format: functional, organism-based; set-up: dose 120 mg/kg; outline: as §1
# [7] = test system: Mus musculus; assay: Postural effect on caudectomized Swiss albino mouse assessed as latency to onset time of asymmetric postural effect at 52.6 mg/kg, ip; format: functional, organism-based; set-up: dose 52.6 mg/kg; outline: as §1
# [8] = test system: Mus musculus; assay: Postural effect on caudectomized Swiss albino mouse assessed as latency to onset time of asymmetric postural effect at 105.1 mg/kg, ip; format: functional; details: route intraperitoneal; outline: as §1
# [9] = test system: Mus musculus; assay: Postural effect on caudectomized Swiss albino mouse assessed as time duration of asymmetric posture at 78.9 mg/kg, ip; format: functional; details: route intraperitoneal; outline: as §2
# [10] = test system: Mus musculus; assay: Postural effect on caudectomized Swiss albino mouse assessed as latency to onset time of asymmetric postural effect at 26.3 mg/kg, ip; format: functional, organism-based; set-up: dose 26.3 mg/kg; outline: as §1
# [11] = test system: Mus musculus; assay: Reversal of reserpine-induced catalepsy in Swiss albino (CD1) mouse at 0.348 mmol/kg, ip; format: functional, organism-based
# [12] = test system: Mus musculus; assay: Postural effect on caudectomized Swiss albino mouse assessed as latency to onset time of asymmetric postural effect at 92 mg/kg, ip; format: functional; details: route intraperitoneal; outline: as §1
# [13] = test system: Mus musculus; assay: Postural effect on caudectomized Swiss albino mouse assessed as time duration of asymmetric posture at 105.1 mg/kg, ip; format: functional; details: route intraperitoneal; outline: as §1
# [14] = test system: Mus musculus; assay: Postural effect on caudectomized Swiss albino mouse assessed as latency to onset time of asymmetric postural effect at 78.9 mg/kg, ip; format: functional; details: route intraperitoneal; outline: as §1
# [15] = test system: Mus musculus; assay: Postural effect on caudectomized Swiss albino mouse assessed as time duration of asymmetric posture at 92 mg/kg, ip; format: functional; details: route intraperitoneal; outline: as §2
# [16] = test system: Mus musculus; assay: Postural effect on caudectomized Swiss albino mouse assessed as latency to onset time of asymmetric postural effect at 34.2 mg/kg, ip; format: functional; details: route intraperitoneal; outline: as §1
# [17] = test system: Mus musculus; assay: Postural effect on caudectomized Swiss albino mouse assessed as time duration of asymmetric posture at 68.4 mg/kg, ip; format: functional; details: route intraperitoneal; outline: as §2
# [18] = test system: Mus musculus; assay: Postural effect on caudectomized Swiss albino mouse assessed as time duration of asymmetric posture at 34.2 mg/kg, ip; format: functional; details: route intraperitoneal; outline: as §1
# [19] = test system: Mus musculus; assay: Postural effect on caudectomized Swiss albino mouse assessed as latency to onset time of asymmetric postural effect at 68.4 mg/kg, ip; format: functional; details: route intraperitoneal; outline: as §1
# [20] = test system: Mus musculus; assay: Postural effect on caudectomized Swiss albino mouse assessed as latency to onset time of asymmetric postural effect at 32.3 mg/kg, ip; format: functional; details: route intraperitoneal; outline: as §1
# [21] = test system: Mus musculus; assay: Postural effect on caudectomized Swiss albino mouse assessed as time duration of asymmetric posture at 96.9 mg/kg, ip; format: functional; details: route intraperitoneal; outline: as §2
# [22] = test system: Mus musculus; assay: Postural effect on caudectomized Swiss albino mouse assessed as time duration of asymmetric posture at 64.6 mg/kg, ip; format: functional; details: route intraperitoneal; outline: as §2
# [23] = test system: Mus musculus; assay: Postural effect on caudectomized Swiss albino mouse assessed as latency to onset time of asymmetric postural effect at 96.9 mg/kg, ip; format: functional; details: route intraperitoneal; outline: as §1
# [24] = test system: Mus musculus; assay: Postural effect on caudectomized Swiss albino mouse assessed as time duration of asymmetric posture at 32.3 mg/kg, ip; format: functional; details: route intraperitoneal; outline: as §1
# [25] = test system: Mus musculus; assay: Postural effect on caudectomized Swiss albino mouse assessed as latency to onset time of asymmetric postural effect at 64.6 mg/kg, ip; format: functional; details: route intraperitoneal; outline: as §1
# [26] = test system: Mus musculus; assay: Postural effect on caudectomized Swiss albino mouse assessed as latency to onset time of asymmetric postural effect at 50.8 mg/kg, ip; format: functional; details: route intraperitoneal; outline: as §1
# [27] = test system: Mus musculus; assay: Postural effect on caudectomized Swiss albino mouse assessed as time duration of asymmetric posture at 50.8 mg/kg, ip; format: functional; details: route intraperitoneal; outline: as §2
# [28] = test system: Mus musculus; assay: Postural effect on caudectomized Swiss albino mouse assessed as latency to onset time of asymmetric postural effect at 25.4 mg/kg, ip; format: functional; details: route intraperitoneal; outline: as §1
# [29] = test system: Mus musculus; assay: Postural effect on caudectomized Swiss albino mouse assessed as time duration of asymmetric posture at 25.4 mg/kg, ip; format: functional; details: route intraperitoneal; outline: as §1
structure (smiles),measurement,setting,value
CCCN(CCc1ccc(O)c(O)c1)Cc1ccccc1.Cl,ED50,[1],21 mg/kg
same,Time,[2],5.7 min
same,Time,[3],7.8 min
same,Time,[4],5.2 min
same,Time,[5],26.6 min
CCCN(C)CCc1ccc(O)c(O)c1.Cl,ED50,[1],55 mg/kg
same,Activity,[6],Active
CCC(C)N(CCc1ccc(O)c(O)c1)C(C)CC.Cl (stereo not drawn),Activity,[7],inactive
same,Time,[8],5 min
same,Time,[9],7 min
same,Activity,[10],inactive
same,Activity,[11],inactive
same,Time,[12],5.2 min
same,Time,[13],10.8 min
same,Time,[14],1.8 min
same,Time,[15],7 min
CCCCCN(CCC)CCc1ccc(O)c(O)c1.Cl,ED50,[1],8.7 mg/kg
same,Time,[16],3.7 min
same,Time,[17],20.6 min
same,Time,[18],17.4 min
same,Time,[19],4.2 min
Br.CCCCN(CCCC)C1CCc2cc(O)c(O)cc2C1 (stereo not drawn),Time,[20],1 min
same,ED50,[1],44 mg/kg
same,Time,[21],13.7 min
same,Time,[22],8.8 min
same,Time,[23],4.1 min
same,Time,[24],1.6 min
same,Time,[25],5.3 min
CCCN(CCc1ccc(O)c(O)c1)CC(C)C.Cl,Time,[26],2.6 min
same,ED50,[1],7.4 mg/kg
same,Time,[27],39 min
same,Time,[28],2.8 min
same,Time,[29],18 min
